How the values were obtained:
Staphylococcus aureus [1] = assay: Antibacterial activity against Staphylococcus aureus ATCC 6538 after 24 hrs by microdilution method; format: functional; conditions: ATCC 6538, 24 h
Method in brief: (§1)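 Broth microdilution in 96-well plates. Bacterial suspensions were adjusted in sterile saline to 1.0 × 10⁵ CFU/ml, prepared daily and kept at 4 °C. Compound was added to LB broth with 1.0 × 10⁴ CFU per well and shaken at 160 rpm for 24 h at […] (so in the source). MIC is the lowest concentration with no visible growth under a binocular microscope. OD655 was also read. Duplicate, repeated three times.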

Bacillus cereus [2] = assay: Antibacterial activity against clinical isolate of Bacillus cereus after 24 hrs by microdilution method; format: functional; method in brief: as §1
Micrococcus flavus [3] = assay: Antibacterial activity against Micrococcus flavus ATCC 10240 after 24 hrs by microdilution method; format: functional; conditions: ATCC 10240, 24 h; method in brief: as §1
Listeria monocytogenes [4] = assay: Antibacterial activity against Listeria monocytogenes NCTC 7973 after 24 hrs by microdilution method; format: functional; conditions: NCTC 7973, 24 h; method in brief: as §1
Pseudomonas aeruginosa [5] = assay: Antibacterial activity against Pseudomonas aeruginosa ATCC 27853 after 24 hrs by microdilution method; format: functional; conditions: ATCC 27853, 24 h; method in brief: as §1
Salmonella typhimurium [6] = assay: Antibacterial activity against Salmonella Typhimurium ATCC 13311 after 24 hrs by microdilution method; format: functional, Salmonella enterica subsp. enterica serovar Typhimurium; conditions: Salmonella enterica, ATCC 13311, 24 h; method in brief: as §1
Escherichia coli [7] = assay: Antibacterial activity against Escherichia coli ATCC 35210 after 24 hrs by microdilution method; format: functional; conditions: ATCC 35210, 24 h; method in brief: as §1
Enterococcus faecalis [8] = assay: Antibacterial activity against Enterococcus faecalis isolated from human after 24 hrs by microdilution method; format: functional; method in brief: as §1
Staphylococcus aureus [9] = assay: Antibacterial activity against Staphylococcus aureus ATCC 6538 incubated for 24 hrs followed by serial sub-cultivation for 24 hrs by microdilution method; format: functional; conditions: ATCC 6538, 24 h
Method in brief: (§2)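 MBC: after the 24 h LB broth microdilution (1.0 × 10⁴ CFU per well, 160 rpm), wells were serially sub-cultured into fresh broth plates and incubated a further 24 h. MBC is the lowest concentration with no visible growth, taken as 99.5% killing of the original inoculum. Duplicate, repeated three times.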

Bacillus cereus [10] = assay: Antibacterial activity against clinical isolate of Bacillus cereus incubated for 24 hrs followed by serial sub-cultivation for 24 hrs by microdilution; format: functional; method in brief: as §2
Micrococcus flavus [11] = assay: Antibacterial activity against Micrococcus flavus ATCC 10240 incubated for 24 hrs followed by serial sub-cultivation for 24 hrs by microdilution; format: functional; conditions: ATCC 10240, 24 h; method in brief: as §2
Listeria monocytogenes [12] = assay: Antibacterial activity against Listeria monocytogenes NCTC 7973 incubated for 24 hrs followed by serial sub-cultivation for 24 hrs by microdilution; format: functional; conditions: NCTC 7973, 24 h; method in brief: as §2
Pseudomonas aeruginosa [13] = assay: Antibacterial activity against Pseudomonas aeruginosa ATCC 27853 incubated for 24 hrs followed by serial sub-cultivation for 24 hrs by microdilution; format: functional; conditions: ATCC 27853, 24 h; method in brief: as §2
Salmonella typhimurium [14] = assay: Antibacterial activity against Salmonella Typhimurium ATCC 13311 incubated for 24 hrs followed by serial sub-cultivation for 24 hrs by microdilution; format: functional, Salmonella enterica subsp. enterica serovar Typhimurium; conditions: Salmonella enterica, ATCC 13311, 24 h; method in brief: as §2
Escherichia coli [15] = assay: Antibacterial activity against Escherichia coli ATCC 35210 incubated for 24 hrs followed by serial sub-cultivation for 24 hrs by microdilution; format: functional; conditions: ATCC 35210, 24 h; method in brief: as §2
Enterococcus faecalis [16] = assay: Antibacterial activity against Enterococcus faecalis isolated from human incubated for 24 hrs followed by serial sub-cultivation for 24 hrs by microdilution; format: functional; method in brief: as §2
Aspergillus ochraceus [17] = assay: Antifungal activity against Aspergillus ochraceus ATCC 12066 after 72 hrs by serial dilution technique; format: functional; conditions: ATCC 12066, 72 h
Method in brief: (§3)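 Modified microdilution in 96-well plates. Fungi were kept on malt agar at 4 °C. Spores were washed off in sterile 0.85% saline with 0.1% Tween 80. Compounds were dissolved at 1 mg/ml in 5% DMSO with 0.1% Tween 80 and added to malt broth with inoculum. Plates were shaken at 160 rpm for 72 h at 28 °C. Duplicate, repeated three times.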

Aspergillus niger [18] = assay: Antifungal activity against Aspergillus niger ATCC 6275 after 72 hrs by serial dilution technique; format: functional; conditions: ATCC 6275, 72 h; method in brief: as §3
Aspergillus flavus [19] = assay: Antifungal activity against Aspergillus flavus ATCC 9643 after 72 hrs by serial dilution technique; format: functional; conditions: ATCC 9643, 72 h; method in brief: as §3
Talaromyces funiculosus [20] = assay: Antifungal activity against Penicillium funiculosum ATCC 36839 after 72 hrs by serial dilution technique; format: functional; conditions: ATCC 36839, 72 h; method in brief: as §3
Penicillium ochrochloron [21] = assay: Antifungal activity against Penicillium ochrochloron ATCC 9112 after 72 hrs by serial dilution technique; format: functional; conditions: ATCC 9112, 72 h; method in brief: as §3
Trichoderma viride [22] = assay: Antifungal activity against Trichoderma viride IAM 5061 after 72 hrs by serial dilution technique; format: functional; conditions: IAM 5061, 72 h; method in brief: as §3
Candida albicans [23] = assay: Antifungal activity against Candida albicans isolated from human after 72 hrs by serial dilution technique; format: functional; method in brief: as §3
Aspergillus ochraceus [24] = assay: Antifungal activity against Aspergillus ochraceus ATCC 12066 incubated for 72 hrs followed by serial sub-cultivation for 72 hrs by serial dilution technique; format: functional; conditions: ATCC 12066, 72 h
Method in brief: (§4)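 MFC: material from 72 h malt broth microdilution wells was serially sub-cultured into fresh broth plates and incubated a further 72 h at 28 °C. Fungicidal concentration is taken from growth after sub-culture. Duplicate, repeated three times.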

Aspergillus fumigatus [25] = assay: Antifungal activity against Aspergillus fumigatus isolated from human incubated for 72 hrs followed by serial sub-cultivation for 72 hrs by serial dilution technique; format: functional; method in brief: as §4
Aspergillus niger [26] = assay: Antifungal activity against Aspergillus niger ATCC 6275 incubated for 72 hrs followed by serial sub-cultivation for 72 hrs by serial dilution technique; format: functional; conditions: ATCC 6275, 72 h; method in brief: as §4
Aspergillus flavus [27] = assay: Antifungal activity against Aspergillus flavus ATCC 9643 incubated for 72 hrs followed by serial sub-cultivation for 72 hrs by serial dilution technique; format: functional; conditions: ATCC 9643, 72 h; method in brief: as §4
Talaromyces funiculosus [28] = assay: Antifungal activity against Penicillium funiculosum ATCC 36839 incubated for 72 hrs followed by serial sub-cultivation for 72 hrs by serial dilution technique; format: functional; conditions: ATCC 36839, 72 h; method in brief: as §4
Penicillium ochrochloron [29] = assay: Antifungal activity against Penicillium ochrochloron ATCC 9112 incubated for 72 hrs followed by serial sub-cultivation for 72 hrs by serial dilution technique; format: functional; conditions: ATCC 9112, 72 h; method in brief: as §4
Trichoderma viride [30] = assay: Antifungal activity against Trichoderma viride IAM 5061 incubated for 72 hrs followed by serial sub-cultivation for 72 hrs by serial dilution technique; format: functional; conditions: IAM 5061, 72 h; method in brief: as §4
Candida albicans [31] = assay: Antifungal activity against Candida albicans isolated from human incubated for 72 hrs followed by serial sub-cultivation for 72 hrs by serial dilution technique; format: functional; method in brief: as §4
Pseudomonas aeruginosa [32] = assay: Ratio of ampicillin MIC to compound MIC for Pseudomonas aeruginosa ATCC 27853; format: functional
Aspergillus ochraceus [33] = assay: Ratio of bifonazole to compound for Aspergillus ochraceus ATCC 12066; format: functional
Aspergillus niger [34] = assay: Ratio of bifonazole to compound for Aspergillus niger ATCC 6275; format: functional
Talaromyces funiculosus [35] = assay: Ratio of bifonazole to compound for Penicillium funiculosum ATCC 36839; format: functional
Penicillium ochrochloron [36] = assay: Ratio of bifonazole to compound for Penicillium ochrochloron ATCC 9112; format: functional
Trichoderma viride [37] = assay: Ratio of bifonazole to compound for Trichoderma viride IAM 5061; format: functional
Candida albicans [38] = assay: Ratio of bifonazole to compound for Candida albicans isolated from human; format: functional
Aspergillus ochraceus [39] = assay: Ratio of ketoconazole to compound for Aspergillus ochraceus ATCC 12066; format: functional
Aspergillus fumigatus [40] = assay: Ratio of ketoconazole to compound for Aspergillus fumigatus isolated from human; format: functional
Penicillium ochrochloron [41] = assay: Ratio of ketoconazole to compound for Penicillium ochrochloron ATCC 9112; format: functional
Candida albicans [42] = assay: Ratio of ketoconazole to compound for Candida albicans isolated from human; format: functional
Aspergillus ochraceus [43] = assay: Antifungal activity against Aspergillus ochraceus after 72 hrs by serial dilution technique

CCNc1nc(C)c(C(=O)/C=C/c2ccc(Cl)cc2)s1
10: Ratio (Pseudomonas aeruginosa [32]) | Ratio (Aspergillus ochraceus [33]) | Ratio (Aspergillus niger [34]) | Ratio (Talaromyces funiculosus [35]) | Ratio (Penicillium ochrochloron [36]) | Ratio (Trichoderma viride [37]) | Ratio (Candida albicans [38]) | Ratio (Aspergillus ochraceus [39]) | Ratio (Aspergillus fumigatus [40]) | Ratio (Penicillium ochrochloron [41]) | Ratio (Candida albicans [42])
32.7 µM: MIC (Talaromyces funiculosus [20]) | MIC (Trichoderma viride [22]) | MIC (Candida albicans [23])
49 µM: MIC (Salmonella typhimurium [6]) | MBC (Salmonella typhimurium [14]) | MIC (Aspergillus ochraceus [43])
65.3 µM: MIC (Micrococcus flavus [3]) | MIC (Pseudomonas aeruginosa [5]) | MIC (Escherichia coli [7]) | MIC (Aspergillus ochraceus [17]) | MIC (Aspergillus niger [18]) | MIC (Aspergillus flavus [19]) | MIC (Penicillium ochrochloron [21]) | MFC (Aspergillus fumigatus [25]) | MFC (Talaromyces funiculosus [28]) | MFC (Trichoderma viride [30]) | MFC (Candida albicans [31])
98 µM: MIC (Staphylococcus aureus [1]) | MIC (Listeria monocytogenes [4]) | MBC (Staphylococcus aureus [9]) | MBC (Listeria monocytogenes [12]) | MBC (Pseudomonas aeruginosa [13]) | MBC (Escherichia coli [15])
81.7 µM: MIC (Bacillus cereus [2]) | MIC (Enterococcus faecalis [8]) | MBC (Bacillus cereus [10]) | MBC (Micrococcus flavus [11]) | MBC (Enterococcus faecalis [16]) | MFC (Aspergillus ochraceus [24]) | MFC (Aspergillus niger [26]) | MFC (Aspergillus flavus [27]) | MFC (Penicillium ochrochloron [29])

CCNc1nc(C)c(C(=O)/C=C/c2ccccc2OC)s1
33.1 µM: MIC (Salmonella typhimurium [6]) | MIC (Talaromyces funiculosus [20]) | MIC (Trichoderma viride [22]) | MIC (Candida albicans [23])
99.3 µM: MBC (Staphylococcus aureus [9]) | MBC (Pseudomonas aeruginosa [13])
116 µM: MBC (Listeria monocytogenes [12])
31.3 µM: MIC (Micrococcus flavus [3])
66.2 µM: MIC (Staphylococcus aureus [1]) | MIC (Bacillus cereus [2]) | MIC (Aspergillus ochraceus [17]) | MIC (Aspergillus flavus [19]) | MIC (Penicillium ochrochloron [21]) | MFC (Aspergillus fumigatus [25]) | MFC (Aspergillus niger [26]) | MFC (Talaromyces funiculosus [28]) | MFC (Trichoderma viride [30]) | MFC (Candida albicans [31])
82.8 µM: MIC (Listeria monocytogenes [4]) | MIC (Pseudomonas aeruginosa [5]) | MIC (Escherichia coli [7]) | MIC (Enterococcus faecalis [8]) | MBC (Bacillus cereus [10]) | MBC (Micrococcus flavus [11]) | MBC (Salmonella typhimurium [14]) | MBC (Escherichia coli [15]) | MBC (Enterococcus faecalis [16]) | MFC (Aspergillus ochraceus [24]) | MFC (Aspergillus flavus [27]) | MFC (Penicillium ochrochloron [29])
49.7 µM: MIC (Aspergillus niger [18]) | MIC (Aspergillus ochraceus [43])
10: Ratio (Pseudomonas aeruginosa [32]) | Ratio (Aspergillus ochraceus [33]) | Ratio (Aspergillus niger [34]) | Ratio (Talaromyces funiculosus [35]) | Ratio (Penicillium ochrochloron [36]) | Ratio (Trichoderma viride [37]) | Ratio (Candida albicans [38]) | Ratio (Aspergillus ochraceus [39]) | Ratio (Aspergillus fumigatus [40]) | Ratio (Penicillium ochrochloron [41]) | Ratio (Candida albicans [42])
